In brackets after ≈: the same amount, converted by molar mass.
What was measured:
Format in all cases: functional
[1] = system: Staphylococcus epidermidis; test: In vitro minimum inhibitory concentration against Staphylococcus epidermis ATCC 12228
Streptococcus pyogenes [2] = test: In vitro minimum inhibitory concentration against Streptococcus pyogenes C 203
Enterococcus faecalis = test: In vitro minimum inhibitory concentration against Streptococcus faecalis ATCC 7080
Staphylococcus aureus = test: In vitro minimum inhibitory concentration against Staphylococcus aureus Tour
Escherichia coli = test: In vitro minimum inhibitory concentration against Escherichia coli SKF 12140
Proteus vulgaris = test: In vitro minimum inhibitory concentration against Proteus vulgaris X 19 ATCC 881
Streptococcus pyogenes [3] = test: Subcutaneously administration into mice infected with Streptococcus pyogenes C 203; conditions: sc
Procedure, shortened: (§1)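 Mice (five per treatment group, five groups) infected intraperitoneally with about 10⁵ cells of Strep. pyogenes C 203, about 100× the LD50. ED50 (mg/kg) was calculated from the percentage of mice surviving at each dose on day 7.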

Streptococcus pneumoniae = test: In vitro minimum inhibitory concentration against Streptococcus pneumoniae UC41
Streptococcus pyogenes [4] = test: In vivo effective dose given perorally to mice infected with Streptococcus pyogenes C 203; conditions: po; procedure, shortened: as §1
[5] = system: Staphylococcus haemolyticus; test: In vitro minimum inhibitory concentration against Staphylococcus hemolyticus 602 cell line; conditions: strain 602

SMILES | MIC [1] [µg/mL] | MIC (Streptococcus pyogenes [2]) [µg/mL] | MIC (Enterococcus faecalis) [µg/mL] | MIC (Staphylococcus aureus) [µg/mL] | MIC (Escherichia coli) [µg/mL] | MIC (Proteus vulgaris) [µg/mL] | ED50 (Streptococcus pyogenes [3]) [mg/kg] | MIC (Streptococcus pneumoniae) [µg/mL] | ED50 (Streptococcus pyogenes [4]) [mg/kg] | MIC [5] [µg/mL]
CC(=O)NC1C(O[C@@H]2c3ccc(c(Cl)c3)Oc3cc4cc(c3O)Oc3ccc(cc3Cl)C[C@H]3NC(=O)[C@H](N)c5ccc(O)c(c5)Oc5cc(O)cc(c5)[C@H](NC3=O)C(=O)N[C@H]4C(=O)N[C@H]3C(=O)N[C@@H]2C(=O)N[C@H](C(=O)NCCN2CCCC2)c2cc(O)cc(O)c2-c2cc3ccc2O)OC(CO)C(O)C1O (stereo partly drawn) | 0.06 (≈ 0.04 µM) | 0.25 (≈ 0.167 µM) | 0.5 (≈ 0.334 µM) | 0.12 (≈ 0.0801 µM) | 128 (≈ 85.4 µM) | > 128 | 2.2 | 0.25 (≈ 0.167 µM) | – | –
CC(=O)N[C@@H]1[C@H](O[C@@H]2c3ccc(c(Cl)c3)Oc3cc4cc(c3O[C@@H]3O[C@@H](CO)[C@@H](O)[C@H](O)[C@@H]3NC(=O)CCCCCCC(C)C)Oc3ccc(cc3Cl)C[C@H]3NC(=O)[C@H](N)c5ccc(O)c(c5)Oc5cc(O)cc(c5)[C@H](NC3=O)C(=O)N[C@H]4C(=O)N[C@H]3C(=O)N[C@@H]2C(=O)N[C@H](C(=O)NC2CN4CCC2CC4)c2cc(O)cc(O[C@H]4O[C@H](CO)[C@@H](O)[C@@H](O)[C@@H]4O)c2-c2cc3ccc2O)O[C@@H](CO)[C@@H](O)[C@@H]1O (stereo partly drawn) | 0.12 (≈ 0.0604 µM) | 0.06 (≈ 0.0302 µM) | 0.12 (≈ 0.0604 µM) | 0.12 (≈ 0.0604 µM) | – | – | 0.07 | 0.06 (≈ 0.0302 µM) | 173 | –
CCOC(=O)CNC(=O)[C@H]1NC(=O)[C@H]2NC(=O)[C@H](NC(=O)[C@@H]3NC(=O)[C@H]4NC(=O)[C@@H](Cc5ccc(c(Cl)c5)Oc5cc3cc(c5O)Oc3ccc(cc3Cl)[C@H]2O[C@@H]2O[C@@H](CO)[C@@H](O)[C@H](O)[C@@H]2NC(C)=O)NC(=O)[C@H](N)c2ccc(O)c(c2)Oc2cc(O)cc4c2)c2ccc(O)c(c2)-c2c(O)cc(O)cc21 | 0.12 (≈ 0.0807 µM) | 0.25 (≈ 0.168 µM) | 1 (≈ 0.672 µM) | 0.5 (≈ 0.336 µM) | 128 (≈ 86.1 µM) | > 128 | 5 | 1 (≈ 0.672 µM) | – | –
CC(=O)N[C@@H]1[C@H](O[C@@H]2c3ccc(c(Cl)c3)Oc3cc4cc(c3O[C@@H]3O[C@@H](CO)[C@@H](O)[C@H](O)[C@@H]3NC(=O)CCCCCCC(C)C)Oc3ccc(cc3Cl)C[C@H]3NC(=O)[C@H](N)c5ccc(O)c(c5)Oc5cc(O)cc(c5)[C@H](NC3=O)C(=O)N[C@H]4C(=O)N[C@H]3C(=O)N[C@@H]2C(=O)N[C@H](C(=O)NCC(=O)O)c2cc(O)cc(O[C@H]4O[C@H](CO)[C@@H](O)[C@@H](O)[C@@H]4O)c2-c2cc3ccc2O)O[C@@H](CO)[C@@H](O)[C@@H]1O | 0.12 (≈ 0.062 µM) | 0.12 (≈ 0.062 µM) | 0.25 (≈ 0.129 µM) | 0.12 (≈ 0.062 µM) | – | – | 0.23 | 0.12 (≈ 0.062 µM) | > 300 | –
CC(=O)N[C@@H]1[C@H](O[C@@H]2c3ccc(c(Cl)c3)Oc3cc4cc(c3O[C@@H]3O[C@@H](CO)[C@@H](O)[C@H](O)[C@@H]3NC(=O)CCCCCCC(C)C)Oc3ccc(cc3Cl)C[C@H]3NC(=O)[C@H](N)c5ccc(O)c(c5)Oc5cc(O)cc(c5)[C@H](NC3=O)C(=O)N[C@H]4C(=O)N[C@H]3C(=O)N[C@@H]2C(=O)N[C@H](C(=O)NCCN2CCCC2)c2cc(O)cc(O[C@H]4O[C@H](CO)[C@@H](O)[C@@H](O)[C@@H]4O)c2-c2cc3ccc2O)O[C@@H](CO)[C@@H](O)[C@@H]1O | 0.12 (≈ 0.0607 µM) | 0.06 (≈ 0.0304 µM) | 0.12 (≈ 0.0607 µM) | 0.12 (≈ 0.0607 µM) | – | – | 0.06 | 0.12 (≈ 0.0607 µM) | 173 | –
CCCCC/C=C/CCC(=O)N[C@@H]1[C@H](Oc2c3cc4cc2Oc2ccc(cc2Cl)[C@@H](O[C@@H]2O[C@@H](CO)[C@@H](O)[C@H](O)[C@@H]2NC(C)=O)[C@@H]2NC(=O)[C@H](NC(=O)[C@@H]4NC(=O)[C@H]4NC(=O)[C@@H](Cc5ccc(c(Cl)c5)O3)NC(=O)[C@H](N)c3ccc(O)c(c3)Oc3cc(O)cc4c3)c3ccc(O)c(c3)-c3c(O[C@H]4O[C@H](CO)[C@@H](O)[C@@H](O)[C@@H]4O)cc(O)cc3[C@@H](C(=O)NC(CCC(=O)O)C(=O)O)NC2=O)O[C@@H](CO)[C@@H](O)[C@@H]1O (stereo partly drawn) | 0.12 (≈ 0.0598 µM) | 0.06 (≈ 0.0299 µM) | 0.25 (≈ 0.125 µM) | 0.5 (≈ 0.249 µM) | – | – | – | 0.12 (≈ 0.0598 µM) | – | 4 (≈ 1.99 µM)

Source: ChEMBL document CHEMBL1124366, “Synthesis and biological properties of N63-carboxamides of teicoplanin antibiotics. Structure-activity relationships” (J Med Chem, 1989)
